Laboratory results reported in publication PMC9425296 (Journal of the American Chemical Society, 2022).
*1 amine or outer side, *2 acyl side, *3 side chain or, on linkers, in order; H or OH if unused. Where a SMILES comes first, the peptide text is derived from it. Bridges are numbered along the chain shown (N, C = ends). [ ]: non-standard residue; d: D form. X1 = O=C([C@@H]1C[C@H](SCc2cccc(C[*:3])c2)CN1[*:1])[*:2]

Assays:
[1] = tested on: OVCAR8 cells (p62, LC3B, GABARAP); test: Western blot of autophagy markers in OVCAR8 cells; assay type: cell-based; settings: OVCAR8, 25 μM peptide plus 10 μM cisplatin, 48 h
[2] = tested on: five human paralogs in the GABARAP/LC3 family (GABARAP, GABARAP-L1, GABARAP-L2, LC3A, LC3B); test: FP binding across human LC3/GABARAP paralogs; settings: fluorescein-tagged peptide
How it was run: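 Fluorescence polarization with N-terminally fluorescein-labelled peptides titrated against each recombinant protein (GABARAP, GABARAP-L1, GABARAP-L2, LC3A, LC3B). Kd values come from the FP binding data. Results are the average and standard error of the mean of three or more independent trials.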

CC(C)C[C@H](NC(=O)[C@@H]1CSCc2cccc(c2)CS[C@H]2C[C@@H](C(=O)N[C@@H](Cc3ccc(O)cc3)C(=O)N[C@@H]([C@@H](C)O)C(=O)N[C@@H](Cc3c[nH]c4ccccc34)C(=O)N[C@@H](CCC(=O)O)C(=O)N1)N(C(=O)[C@H](C)NC(=O)[C@@H](N)CC(=O)O)C2)C(=O)N[C@@H](C)C(=O)N[C@@H](Cc1c[nH]c2ccccc12)C(=O)N1CCC[C@H]1C(N)=O [MP3-meta] (H-DA[X1]YTWECLAWP-NH2; thioether 3-8; N-terminus and C-terminus assumed)
LC3B-I level compared to cells treated with cisplatin alone [1]: increased LC3B-I | binding to GABARAP and GABARAPL1 (in words) [2]: low-to-mid nanomolar range | binding to GABARAP-L2, LC3A and LC3B (in words) [2]: mostly in the micromolar range
